Measured values pooled from the literature.
Each line is one published result; the experiments were not run side by side.
Observed: microbial growth

| SMILES | organism | technique | strain | time | MIC |
| --- | --- | --- | --- | --- | --- |
| O=C(N[C@H](CO)[C@H](O)c1ccc([N+](=O)[O-])cc1)C(Cl)Cl | Micrococcus flavus | broth dilution |  |  | 7 µg/mL |
| O=C(O)CN1C(=O)/C(=C/c2c3ccccc3c(-c3ccc(N(c4ccccc4)c4ccccc4)cc3)c3ccccc23)NC1=S | Micrococcus luteus | broth dilution | ATCC10240 |  | > 1000 µg/mL |
| CO[C@H]1C[C@@H]2CC[C@@H](C)[C@@](O)(O2)C(=O)C(=O)N2CCCC[C@H]2C(=O)O[C@H]([C@H](C)C[C@@H]2CC[C@@H](OC(=O)C(C)(CO)CO)[C@H](OC)C2)CC(=O)[C@H](C)/C=C(\C)[C@@H](O)[C@@H](OC)C(=O)[C@H](C)C[C@H](C)/C=C/C=C/C=C/1C | Staphylococcus aureus |  | NCTC8325 |  | > 30 µM |
| O=C(O)CN1C(=O)/C(=C/c2c3ccccc3c(-c3ccc(N(c4ccccc4)c4ccccc4)cc3)c3ccccc23)SC1=S | Micrococcus luteus | broth dilution | ATCC10240 |  | 125 µg/mL |
| Cc1ncc([N+](=O)[O-])n1CCO | Lactobacillus acidophilus | agar dilution |  | 48 h | > 16 µg/mL |
| C/C=C(\C)c1cc(OC(=O)c2c(O)c(C)c(O)c(Cl)c2/C(C)=C/C)c(C)c(O)c1C(=O)O | Micrococcus luteus | broth dilution | ML01 |  | 32 µg/mL |
| CC1=NN(CNc2ccccc2[N+](=O)[O-])C(=O)C1=NNn1c(-c2ccccc2)nc2ccccc2c1=O | Micrococcus luteus | broth dilution |  | 24 h | 50.4 µM |
| O=c1[nH]c(NCc2ccc(Cl)c(Cl)c2)nc2ncn(CCN3CCOCC3)c12 | Lactobacillus acidophilus | agar dilution |  | 48 h | 4 µg/mL |
| COc1ccc(-c2cc3c(C)nc(N)nc3n([C@H]3CC[C@H](OCCO)CC3)c2=O)cn1 | Staphylococcus aureus |  | NCTC8325 |  | > 30 µM |
| O=C(O)CN1C(=O)/C(=C/c2ccc(-c3ccc(N(c4ccccc4)c4ccccc4)cc3)c3ccccc23)SC1=S | Micrococcus luteus | broth dilution | ATCC10240 |  | 31.3 µg/mL |
| CNC(=O)c1cc(Oc2ccc(NC(=O)Nc3c(C)cccc3Cl)cc2)ccn1 | Staphylococcus aureus |  | NCTC8325 |  | > 100 µM |
| CC1=NN(CNc2ccc(C(=O)O)cc2)C(=O)C1=NNn1c(-c2ccccc2)nc2ccccc2c1=O | Micrococcus luteus | broth dilution |  | 24 h | 50.5 µM |
| COC(=O)c1sc(C(C)(C)C)cc1NC(=O)Nc1ccc(C)cc1 | Staphylococcus aureus |  | NCTC8325 |  | > 100 µM |
| O=C1NC(=S)S/C1=C\c1ccc(-c2ccc(N(c3ccccc3)c3ccccc3)cc2)c2ccccc12 | Micrococcus luteus | broth dilution | ATCC10240 |  | 250 µg/mL |
| CC1=NN(CNc2ccc(Cl)cc2)C(=O)C1=NNn1c(-c2ccccc2)nc2ccccc2c1=O | Micrococcus luteus | broth dilution |  | 24 h | 103 µM |
| O=C(O)CN1C(=O)/C(=C/c2ccc(-c3ccc(N(c4ccccc4)c4ccccc4)cc3)cc2)NC1=S | Micrococcus luteus | broth dilution | ATCC10240 |  | 1.95 µg/mL |
| O=C1NC(=O)/C(=C/c2ccc3c(c2)OC(F)(F)O3)S1 | Staphylococcus aureus |  | NCTC8325 |  | > 30 µM |
